PMI act hi M6P: increases human PMI activity with near-saturating mannose 6-phosphate. P34949. coupled PMI enzyme assay, resazurin fluorescence, 20 min; active compounds read high; 1 = untreated enzyme, 0 = substrate-free blank. activation factor at 20 µM. 190,000 compounds, 0.34% hits. AID 1216;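 active = activation factor of 2 or more at 20 µM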
Target sequence (P34949 whole entry, looked up): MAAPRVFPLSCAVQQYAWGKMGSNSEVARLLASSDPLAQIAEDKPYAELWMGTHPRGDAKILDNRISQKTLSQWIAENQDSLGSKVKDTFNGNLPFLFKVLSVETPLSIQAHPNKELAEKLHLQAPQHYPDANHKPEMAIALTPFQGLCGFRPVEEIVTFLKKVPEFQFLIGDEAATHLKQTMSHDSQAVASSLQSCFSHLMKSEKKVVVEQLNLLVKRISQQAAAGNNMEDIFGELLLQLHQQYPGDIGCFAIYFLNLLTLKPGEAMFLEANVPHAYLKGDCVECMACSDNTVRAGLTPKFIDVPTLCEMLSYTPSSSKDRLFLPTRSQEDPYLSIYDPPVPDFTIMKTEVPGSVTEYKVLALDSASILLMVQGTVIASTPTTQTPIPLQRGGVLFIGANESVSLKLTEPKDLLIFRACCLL
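Test system: human phosphomannose isomerase with PGI, G6PDH, diaphorase coupling enzymes / Doses: 20 µM compound, 1% DMSO / Times: enzyme reaction with compound 20 min at room temperature / Measured by: Diaphorase-driven resazurin-to-resorufin fluorescence, excitation 544, emission 590 nm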
PTEN del growth: PTEN-deleted cell growth suppression; HCT116 PTEN-null viability, CellTiter-Glo, 60 h; active compounds read low; viability, % at 10 µM; 140,000 compounds, 1.2% hits;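 active = viability at or below a set limit, 4 SD under the median of all tested compounds, cut at about 3.7% in these data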;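 note: PTEN knockout HCT116 line with beta catenin targeted HCT116 as companion control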
L major viab: reduces viability of Leishmania major promastigotes. resazurin fluorescence viability. inhibition, % at 10 µM. 200,000 compounds, 9% hits; in the data active = inhibition above about 50%;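 note: promastigotes grown with compound for 44 hours at 28 °C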
PMI act: phosphomannose isomerase (human) activation. purified human PMI, coupled resazurin fluorescence, 20 min; active compounds read high; 1 = vehicle control, 0 substrate-free wells. 190,000 compounds, 0.005% hits. activation factor at 20 µM. P34949;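 active = activation factor of 2 or more at 20 µM, relative to plate controls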
HCT116 bCat-KO: beta-catenin-lacking colon tumor cell growth suppression; HCT116 beta-catenin knockout viability, CellTiter-Glo, 60 h; active compounds read low; viability, % at 10 µM; 140,000 compounds, 1.5% hits; AID 818;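 active = viability at or under a set limit, the compound median less 4 SD, cut at about 6% in these data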;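 note: 0% = Hyamine 1622 control at 20 µM and 100% = untreated cell control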
* hit, by the source's call; . = no result shown. The list is not random: actives were taken first. Their share in the collection is about 9.6%.

SMILES	PMI act hi M6P	PTEN del growth	L major viab	PMI act	HCT116 bCat-KO
CCOc1cccc2cc(-c3cn4cc(C)ccc4n3)c(=O)oc12	1	1.3*	3	1.1	1.1*
CNCCCCOc1ccc(C(C)(C)C)cc1Cl	0.9	.	98*	0.9	.
O=C1c2[nH]nc(-c3ccccc3O)c2C(c2ccc(F)cc2)N1Cc1ccco1 (configuration not stated)	1	80	94*	0.9	81
COc1ccc(CCNc2oc(-c3cccc4ccccc34)nc2P(=O)(OC)OC)cc1OC	0.9	96	4	0.9	96
CCN1C(=O)/C(=C\C(=O)c2cccs2)c2cc(Br)ccc21	0.8	.	100*	0.9	.
CCSc1nc(-c2cccs2)nc2ccccc12	0.9	.	1	0.9	.
Cc1cc(O)ccc1N1C(=O)c2cccc3cc([N+](=O)[O-])cc(c23)C1=O	0.9	.	88*	0.9	.
O=C(Nc1cc(N2CCOCC2)ncn1)NC1(C(F)(F)F)Oc2ccccc2O1	0.9	67	-3	0.6	60
Cc1cccc(/C(N)=N/OC(=O)N2CCOCC2)c1	0.9	55	56*	0.9	60
CCc1ccccc1NC(=O)c1ccc(NCCc2ccccc2)c([N+](=O)[O-])c1	1	92	67*	0.9	89
Nc1nc2nccc(-c3cccnc3)n2n1	1	.	-5	1.1	.
Cc1cccc(N2CCN(c3cccc(C)c3)C2c2cccnc2)c1	0.9	78	99*	0.9	80
CC(=O)Nc1nc2ccccc2n1CCOc1ccccc1	1	14	35	1	31
Cc1nc2ccccc2n1C(=O)N(C)C	1.1	.	-7	1.1	.
Cc1ccc(C2C3=C(CC(C)(C)CC3=O)OC3=C2C(=O)CC(C)(C)C3)cc1	1	.	7	0.9	.
CCN(CCNC(=O)CN(C)S(=O)(=O)c1cccc2nsnc12)c1ccccc1	1	71	95*	1	76
O=C(Cc1ccc(Cl)cc1)Nc1ccc(NC(=O)c2ccccc2)cc1	0.9	93	-8	0.8	87
CC1CCCN(CCCOc2ccc([N+](=O)[O-])cc2)C1 (configuration not stated)	1	79	89*	1	97
COCCNC(=O)COc1ccc(Br)cc1Cl	1	103	1	1	101
CCOC(=O)c1ccc(NC(=O)CN(Cc2ccc(Cl)cc2)S(C)(=O)=O)cc1	0.9	87	100*	0.8	87
Cc1cc(Br)cc2c(C(=O)Nc3c(C)n(C)n(-c4ccccc4)c3=O)cc(-c3cccs3)nc12	0.9	60	69*	0.8	55
Cc1nn(Cc2ccccc2)c(Cl)c1/C=C1\NC(=S)NC1=O	1	.	2	0.9	.
CC(NC(=O)c1ccco1)c1cccc2ccccc12 (configuration not stated)	0.9	102	5	1	100
CCOCCCNC(=O)C(NC(=O)c1ccc(NC(C)=O)cc1)c1ccc(OC)cc1 (configuration not stated)	1	97	-5	0.9	97
CC(=O)N(CCC(Cc1ccccc1)c1ccc2c(c1)OCO2)Cc1ccccc1F (configuration not stated)	0.9	69	9	0.9	68
SMILES	PMI act hi M6P	PTEN del growth	L major viab	PMI act	HCT116 bCat-KO
CN1CCN(C(=S)c2cn(Cc3ccc(F)cc3)c3ccccc23)CC1	1	.	51*	1	.
C#CCSc1nnc(CSc2nc3ccccc3s2)n1-c1ccccc1	0.9	83	50*	0.9	81
S=C(c1ccc2c(c1)OCO2)N1CCCC1	0.9	91	-8	0.9	95
COc1ccc(-c2coc3cc4oc(=O)cc(-c5ccccc5)c4cc23)cc1F	1	2.1*	11	0.9	2.6*
C=CC[N+]1(CC#CCOC(c2ccccc2)c2ccccc2)CCOCC1	1.1	87	-4	1	76
Cc1ccc(C(=O)Nc2cccc(N(C)S(C)(=O)=O)c2)cc1S(=O)(=O)Nc1ccccc1	0.9	84	75*	0.9	90
CCOc1cc(CNCCc2ccc(S(N)(=O)=O)cc2)ccc1OCc1ccc(Cl)cc1	1	1.7*	101*	0.9	1.4*
Cc1ccc(S(=O)(=O)n2nc(C)cc2C)cc1	1	95	-1	1.1	102
c1ccc(CN2CCOCCOCCOCCOCCOCCOCC2)cc1	1	.	1	1.1	.
CCCOc1ccc(-c2csc(NC(=O)CN3C(=O)CCC3=O)n2)cc1	1	100	-6	0.9	89
CCOC(=O)c1sc(Nc2nc3c(OC)cccc3s2)nc1C	0.9	27	73*	0.8	29
COc1cccc2sc(Nc3nnc(-c4ccc(F)cc4)o3)nc12	1	15	96*	0.9	13
O=C(NCc1ccc(F)cc1)C(=O)NCC1OCCN1S(=O)(=O)c1cccs1 (configuration not stated)	1	92	-3	1	93
O=C(Nc1ccc(Cl)c(S(=O)(=O)Nc2ccccc2Cl)c1)c1cccs1	0.9	87	77*	0.9	89
CCN1CCN(CCCNC(=O)c2csc3c2CCCCC3)CC1	0.9	98	99*	1	105
NC(=S)N/N=C\c1c(OCc2ccccc2Cl)ccc2ccccc12	1	.	64*	0.9	.
CC(C)(C)c1ccc(S(=O)(=O)O/N=C2/CCCCC2c2ccc([N+](=O)[O-])cc2[N+](=O)[O-])cc1 (configuration not stated)	1	103	53*	0.9	83
COc1ccc(CCNC(=S)NCc2cccs2)cc1OC	1	.	1	0.9	.
CN(C(=O)CCc1ccccc1)c1nnc(-c2ccncc2)s1	1.1	.	2	1	.
CC(=O)N(C)c1ccc(NC(=S)NCC(C)C)cc1	1	.	-4	1.1	.
Cc1ccc(C(=O)c2cn[nH]c2-c2cc(Cl)ccc2O)cc1	1.1	72	98*	1.1	76
COc1ccc(CCNC(=O)CSc2nnc(-c3ccccc3)c3ccccc23)cc1OC	0.9	94	10	1	76
O=C(COc1ccc(-c2ccccc2)cc1)N/N=C/c1ccccc1Br	1	86	-3	1.1	85
COc1cccc(N2CC(C(=O)Nc3nnc(SCC(=O)Nc4cc(C)on4)s3)CC2=O)c1 (configuration not stated)	1.2	.	-5	1.2	.
O=C(Nc1ccccc1Cl)C1CC(=O)n2c(nc3ccccc32)N1 (configuration not stated)	1	.	0	1	.

Assay outcomes from PubChem.
